A short description of experiment [1]: growth inhibition of breast cancer stem-like cells, dose response, cell-based, HMLE_shECad, CellTiter-Glo luminescence, dry powder, set 7 (AID 504788). The settings on record: HMLE_shECad viability, CellTiter-Glo luminescence, 72 h; at 19.5 µM (top of the series). The gist of the method:
(§1)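 System: HMLE_shECad cells, E-cadherin knockdown, EMT-induced breast cancer stem cell model / Input: 2000 cells/well / Buffer or medium: serum-free CSC screening medium, 37 °C, 5% CO2 / Doses: 100 nL compound pinned into each well / Incubation: ≥4 h settling, then 70–74 h compound exposure, 37 °C / Technique: CellTiter-Glo luminescence, reagent diluted 1:3 in PBS, 12 min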

Experiment [2] has as its system HMLE_shECad viability, CellTiter-Glo luminescence, 72 h. Described as above. Put shortly:
as §1

Records with an inconclusive call do not appear. Active and inactive are the calls of the source.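 How the source made its calls: active means compound lowers the viability signal with a fitted half-maximal concentration within ten times the top dose, every run; inconclusive means runs disagree, poor fit, or flat partial inhibition; inactive means the rest.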

For the compound `O=C(O)COc1ccc(Cl)cc1Cl`, the activity change, negative = inhibition in experiment [1] is -2.16% (inactive). A word on the AC50: it is the concentration at which the activity in the assay is half-maximal. With `Cc1ccnc(NCc2cccc(C(=O)Nc3nc(C)cs3)c2)c1`, in experiment [2], the AC50 is 17.7 µM. Consider `O=C(c1ccc(COc2ccccc2)o1)N1CC(F)(F)C1`, for which, in experiment [1], the activity change, negative = inhibition is 1.55% (inactive).

Consider `Cc1csc(NC(=O)c2cccc(COc3cccc(Cl)c3)c2)n1`, for which the AC50 in experiment [2] was 1.11 µM. Take `Cc1csc(NC(=O)COc2ccc(Cl)cc2Cl)n1`: the AC50 in experiment [2] was 28.9 µM. In the case of `N#Cc1cccc(/C=C/C(=O)NC2=NCCS2)c1`, the activity change, negative = inhibition in experiment [1] is 0.158% (inactive). With `Cc1csc(NC(=O)c2cccc(COc3ccccc3F)c2)n1`, the AC50 in experiment [2] is 1.93 µM. For the compound `Cc1cccc(OCc2ccc(C(=O)Nc3nc(C)cs3)o2)n1`, in experiment [2], the AC50 was 18.7 µM.

As to `O=C(/C=C/c1ccc(-c2ccccc2)nc1)NC1=NCCS1`, the AC50 in experiment [2] is 29 µM. On to `O=C(c1ccc(COc2ccccc2)o1)n1ccc(-c2ccc[nH]2)n1`, for which the activity change, negative = inhibition in experiment [1] was 7.35% (inactive).

On to `Cc1csc(NC(=O)c2cccc(COc3cccc(F)c3)c2)n1`, for which the AC50 in experiment [2] is 0.705 µM. As to `CC(C)c1ccc(/C=C/C(=O)n2ccc(-c3ccc[nH]3)n2)cc1`, the AC50 in experiment [2] is 15.6 µM. On to `O=C(COc1ccc(Cl)cc1Cl)N/N=C/c1ccccc1`, for which the activity change, negative = inhibition in experiment [1] is 3.46% (inactive). On to `c1c[nH]c(-c2ccn[nH]2)c1`, for which the activity change, negative = inhibition in experiment [1] was 5% (inactive). Still for that read-out and setting: the result for `Cc1csc(NC(=O)c2ccc(COc3cccnc3)o2)n1` reads -5.96% (inactive); that for `N#Cc1ccccc1/C=C/C(=O)NC1=NCCS1`, -13.1% (inactive). Consider `Cc1csc(NC(=O)c2cccc(CNc3ncccc3F)c2)n1`, for which the AC50 in experiment [2] was 22.9 µM. With `Cc1csc(NC(=O)c2ccc(COc3ncccc3F)o2)n1`, the AC50 in experiment [2] is 22.7 µM.

`COc1cccc2c1C(=O)c1c(O)c3c(c(O)c1C2=O)C[C@@](O)(C(=O)CO)C[C@@H]3OC1C[C@H](N)[C@H](O)[C@H](C)O1` (stereo not given in full): the AC50 in experiment [2] is 0.053 µM.

`COc1cc([C@@H]2c3cc4c(cc3[C@@H](OC3OC5COC(C)OC5C(O)C3O)[C@H]3COC(=O)[C@H]23)OCO4)cc(OC)c1O` (stereo not given in full): the AC50 in experiment [2] is 2.95 µM. Regarding `CCc1ccc(/C=C/C(=O)NC2=NCCS2)cn1`, the activity change, negative = inhibition in experiment [1] is 1.08% (inactive). For the compound `O=C(COc1c(Cl)cc(Cl)cc1Cl)N/N=C/c1ccc[nH]1`, the AC50 in experiment [2] was 1.7 µM. Still for that read-out and setting: the result for `Cc1cccc(OCc2cccc(C(=O)Nc3nc(C)cs3)c2)c1` reads 2.74 µM. As to `Cc1csc(NC(=O)c2ccc(COc3cccc(OC(F)(F)F)c3)o2)n1`, the AC50 in experiment [2] was 0.895 µM. On to `COc1cc(OC(C)C)ccc1/C=C/C(=O)NC1=NCCS1`, for which, in experiment [1], the activity change, negative = inhibition is -1.34% (inactive). In the case of `Cc1cccc(NCc2ccc(C(=O)Nc3nc(C)cs3)o2)n1`, in experiment [2], the concentration at half-maximal activity (AC50) is 18 µM.

For `CC(C)c1ccc(/C=C/C(=O)N2CC(F)(F)C2)cc1`, the activity change, negative = inhibition in experiment [1] was -4.76% (inactive). Still for that read-out and setting: under `CC(C)c1ccc(C#CC(=O)NC2=NCCS2)cc1` stands -4.05% (inactive). On to `Cc1cccc(NCc2cccc(C(=O)Nc3nc(C)cs3)c2)n1`, for which the AC50 in experiment [2] is 21.1 µM. As for `Cc1cccc(/C=C/C(=O)NC2=NCCS2)c1`, the activity change, negative = inhibition in experiment [1] is 6.76% (inactive). As for `O=C(COc1ccc(Cl)cc1Cl)n1ccc(-c2ccc[nH]2)n1`, the activity change, negative = inhibition in experiment [1] is 7.33% (inactive).

On to `COc1cc(C(C)C)ccc1/C=C/C(=O)NC1=NCCS1`, for which, in experiment [2], the AC50 is 30.6 µM. Take `O=C(COc1ccc(Cl)cc1Cl)NC1=NCCS1`: the activity change, negative = inhibition in experiment [1] is -3.83% (inactive).

As to `Cc1csc(NC(=O)c2ccc(COc3ccncc3)o2)n1`, the AC50 in experiment [2] is 20 µM. As for `CN(C)C(=N)N=C(N)N`, the activity change, negative = inhibition in experiment [1] is 6.34% (inactive).

For the origin of these results see PubChem BioAssay AID504788 (Broad Institute, 2011).
